# An excerpt weighted towards active compounds, which were near 4.6% of everything screened.
# TAAR1 agonist = human TAAR1 agonism. Q96RJ0. CHO RD-HGA16 TAAR1, Fluo-8 calcium fluorescence; vehicle wells 0%, saturating PEA agonist 100%. AID 624467. 360,000 compounds, 0.99% hits. activation, % at 3 µM;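 active = activation above the mean activation of all test compounds in the run plus 3 SD, cut at about 38% in these data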
#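 Benchmarks: low control DMSO, high control PEA (EC100); System: CHO RD-HGA16 cells carrying human TAAR1 plus Gα16; Detection: Fluo-8 fluorescence, 5 s baseline then 140 s kinetic read; Schedule: 17-24 h plating, Fluo-8 75 min 37 °C, 30 min RT; Read-out basis: % activation from peak over basal fluorescence ratio, DMSO-to-PEA scaled.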
# TAAR1 antag = antagonists of human TAAR1; Q96RJ0; CHO RD-HGA16 TAAR1, Fluo-8 calcium fluorescence, antagonist; inhibition, % at 3 µM; 360,000 compounds, 1.5% hits; AID 624466;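 active = inhibition above a per-plate cutoff, the mean inhibition of test compounds on that plate plus 3 SD, cut at about 49% in these data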
#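 test system = CHO RD-HGA16 cells bearing hTAAR1 | replication = singlicate | controls = DMSO-only wells and EC80 β-PEA-stimulated wells | reagent = EC80 β-phenethylamine stimulus | read-out basis = percent inhibition of PEA-evoked calcium signal, max/basal emission ratio | schedule = seeding 17-24 h prior, 75-min 37 °C, 30-min RT dye loading | signal = kinetic Fluo-8 calcium fluorescence measurement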
# OX1R antag-1 = antagonists of human orexin 1 receptor (OX1R). O43613. OX1R-expressing cells, FRET antagonist read-out. inhibition, % at 6.6 µM. 330,000 compounds, 1.8% hits; in the data active = inhibition mostly above about 38%, no sharp cut-off; inactive = mostly below about 40%
# Target sequence (O43613 whole entry, looked up): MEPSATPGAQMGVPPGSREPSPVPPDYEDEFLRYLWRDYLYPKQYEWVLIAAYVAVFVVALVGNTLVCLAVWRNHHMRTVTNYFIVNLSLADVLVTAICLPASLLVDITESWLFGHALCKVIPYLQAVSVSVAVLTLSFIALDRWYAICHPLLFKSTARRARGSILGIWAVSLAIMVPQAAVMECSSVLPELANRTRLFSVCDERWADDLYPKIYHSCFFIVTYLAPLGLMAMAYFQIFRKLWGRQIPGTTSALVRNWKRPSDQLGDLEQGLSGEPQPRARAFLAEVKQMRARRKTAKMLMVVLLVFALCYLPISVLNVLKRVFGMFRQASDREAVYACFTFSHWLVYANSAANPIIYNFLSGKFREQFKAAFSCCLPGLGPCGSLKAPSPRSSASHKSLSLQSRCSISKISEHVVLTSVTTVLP
# CHO parental Ca = counter-screen: ATP calcium response change in parental CHO cells | parental CHO-K1, ATP-induced calcium, Fluo-8 fluorescence | inhibition, % at 5.6 µM | 330,000 compounds, 0.63% hits;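 active = inhibition above that plate's mean sample inhibition plus 3 SD, cut at about 26% in these data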
#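 Test system: untransfected parental CHO cell line. Compound: one dose, 5.6 µM nominal. Detection: intracellular calcium via Fluo-8 no-wash fluorescent dye. Measure: % inhibition. Benchmarks: ATP-challenged DMSO wells low, unchallenged DMSO wells high.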
# OX1R antag-2 = human HCRTR1 antagonism; O43613; 330,000 compounds, 0.43% hits; inhibition, % at 5 µM; AID 434989; CHO/OX1R cells, Fluo-8 calcium fluorescence, orexin A;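 active = inhibition above its plate's threshold, mean inhibition of all tested compounds on the plate plus 3 SD, cut at about 37% in these data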
# GPR7 antagonist = blocks human GPR7 receptor signaling | inhibition, % at 4.4 µM | P48145 | GPR7-expressing cells, fluorescence antagonist assay | AID 1861 | 290,000 compounds, 1.1% hits; in the data active = inhibition above about 16%, passing the limit was not always enough;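 also: cells stimulated with the agonist NPW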
# A number is an active result; i = inactive; nt = no result shown.
SMILES,TAAR1 agonist,TAAR1 antag,OX1R antag-1,CHO parental Ca,OX1R antag-2,GPR7 antagonist
COc1ccc2[nH]c(=O)c(CN(Cc3ccccc3OC)Cc3nnnn3CC3CCCO3)cc2c1 (configuration not stated),i,i,i,i,i,i
C1=C(CCNc2ncnc3c2[nH]c2ccccc23)CCCC1,i,i,i,69,i,41
CC(C)n1cnc2c(NCc3ccccc3)cc(N[C@H](C)CO)cc21,nt,nt,75,i,i,nt
COc1ccc(CNC(=O)C(C)N(Cc2ccccc2OC)C(=O)c2snc(C(N)=O)c2N)cc1 (configuration not stated),i,51,i,i,i,i
O=C(Nc1nccs1)c1ccc(-c2ccc(F)cc2)o1,i,i,i,i,i,i
Cc1ccccc1OCC(=O)Nc1ccc(C)c(S(=O)(=O)N2CCCCCC2)c1,i,49,i,i,i,nt
O=C(Nc1nccs1)c1cn(-c2ccccc2)nc1-c1ccncc1,38,i,i,i,i,i
O=C(COc1ccc([N+](=O)[O-])cc1)N(Cc1ccccc1)Cc1ccccc1,i,i,i,i,i,31
COc1ccc(C(c2c(O)ccc3ccccc23)N2CCOCC2)c(OC)c1 (configuration not stated),i,i,i,68,71,i
O=C(/C=C/c1c(Cl)nc2ccccn12)Nc1ccc(F)cc1,i,i,53,i,i,i
O=C(N[C@H](Cc1ccccc1)C(=O)NCc1ccccn1)[C@H]1O[C@@H](n2ccc(=O)[nH]c2=O)[C@H](O)[C@@H]1O,i,i,nt,nt,nt,nt
OCCC1CN(Cc2ccccc2OC2CCCC2)CCN1Cc1ccsc1 (configuration not stated),i,i,i,i,i,20.1
CCC(=O)N1CCc2cc(S(=O)(=O)NCCc3ccc(S(N)(=O)=O)cc3)ccc21,i,i,i,i,i,i
COCOCCn1cc(CN2CCS(=O)(=O)N(Cc3ccc(-c4ccc(Cl)nc4)cc3)C(CC(C)C)C2=O)nn1 (configuration not stated),i,49,nt,nt,nt,nt
COc1ccc(C(C)(O)c2nc(-c3csc4ccccc34)cs2)cc1 (configuration not stated),i,i,nt,nt,nt,nt
COc1cccc(OC)c1C(=O)Nc1cc(Cl)ccc1N1CCOCC1,i,i,53,i,i,i
C[C@@H]1ON(C)[C@H]2C[C@H]3c4[nH]c5cccc(-c6cccc(F)c6)c5c4CCN3C(=O)[C@@H]12,i,i,nt,nt,nt,nt
C=CCn1c(C)cc(C(=O)CSc2nc3ccccc3[nH]2)c1C,i,60,42,i,46,i
CCOC(=O)C1(C)CCN1C(=O)c1ccccc1Br (configuration not stated),i,i,nt,nt,nt,nt
O=C(Nc1ccc(Cl)c([N+](=O)[O-])c1)C(Sc1ccccc1)c1ccccc1 (configuration not stated),i,57,i,i,i,i
Cc1cc(F)ccc1S(=O)(=O)Nc1ccccc1C(=O)Nc1ccccc1-c1nc2ccccc2[nH]1,nt,nt,i,30,i,i
N#Cc1c(N2CCCC2)ccc(Br)c1Cl,i,i,i,i,i,17
CCN1C(=O)c2ccc(C(=O)O)cc2C1=O,i,i,i,i,i,i
O=C(COC(=O)[C@H](Cc1ccccc1)N1C(=O)c2ccccc2C1=O)Nc1ccc2c(c1)OCO2,i,56.5,i,i,i,i
O=C1C(Cl)=C(NCCCN2CCOCC2)C(=O)c2ccccc21,i,i,nt,nt,nt,nt
SMILES,TAAR1 agonist,TAAR1 antag,OX1R antag-1,CHO parental Ca,OX1R antag-2,GPR7 antagonist
COc1ccccc1N(C)S(=O)(=O)c1ccc(C(=O)N(C)Cc2cccc(OC)c2OC)cc1,i,i,nt,nt,nt,nt
Fc1cccc(NC(=S)NCCc2ccccc2)c1,i,i,i,i,i,i
Cc1ccccc1S(=O)(=O)Cc1ccc(C(=O)NC(C)c2ccc3c(c2)OCCO3)o1 (configuration not stated),i,i,i,i,i,i
COC(=O)c1ccc(CNC(=O)C(Cc2ccccc2)NC(=O)c2ccccc2)cc1 (configuration not stated),i,i,nt,nt,nt,nt
CCOc1ccccc1C(=O)N[C@H](C(=O)OCC(=O)Nc1nnc(-c2ccccc2)o1)C(C)C,i,i,nt,nt,nt,nt
CCS(=O)(=O)N(C)C[C@@H]1OCc2ccccc2-c2c(n(C)c3ccccc23)C(=O)N([C@H](C)CO)C[C@@H]1C,i,i,nt,nt,nt,nt
O=C(CN1C2=NCCCN2c2ccccc21)c1cccc(Br)c1,i,i,i,i,i,i
CN(C)c1ccc(NC2=C(Cl)C(=O)c3ccccc3C2=O)cc1,i,66,92,35,i,i
O=C(N[C@H](C(=O)N1CCC[C@H]1C(=O)NC1CCCC1)c1ccccc1)c1ccc(Cl)c(Cl)c1,i,i,nt,nt,nt,nt
C=CCOC(=O)C1=C(C)N=C2SCCC(=O)N2C1c1ccc(OC(=O)c2ccco2)cc1 (configuration not stated),i,i,i,i,i,25.5
CCOc1ccc2oc(C(=O)Nc3ccc4c(c3)OCO4)c(C)c2c1,i,i,i,i,i,i
COc1ccc(OC)c(C(c2nnnn2C2CCCC2)N2CCN(c3ccccc3F)CC2)c1 (configuration not stated),i,i,i,i,i,28
CNC[C@@H]1OCc2ccccc2-c2c(n(C)c3ccccc23)C(=O)N([C@@H](C)CO)C[C@@H]1C,i,i,nt,nt,nt,nt
COc1ccc(-c2csc(Nc3ccc(S(=O)(=O)Nc4cc(C)on4)cc3)n2)cc1,i,i,40,i,i,i
CCc1cccc(-n2c(C)cc(O)cc2=O)c1,i,i,nt,nt,nt,nt
Cc1nnc(NC(=O)CSc2nc3ccccc3o2)s1,i,i,i,i,i,i
CCOC(=O)c1sc(NC(=O)CCN2C(=O)C3CCCCC3C2=O)cc1C (configuration not stated),i,49.0,i,i,i,nt
Cc1cc(C(=O)CSc2nc3ccccc3[nH]2)c(C)n1Cc1ccco1,i,i,77,49,i,i
CC1(C(=O)NS(=O)(=O)c2ccc(F)cc2F)CCN1C(=O)c1ccccc1 (configuration not stated),i,i,nt,nt,nt,nt
CC1CCN(C(=O)C2CCCN(c3ncnc4c3nc3n4CCCCC3)C2)CC1 (configuration not stated),i,i,i,i,i,i
COC(=O)CCCC1=CC2=CC(=O)C(C)(OC(=O)c3ccc(Cl)nc3)C(=O)C2=CO1 (configuration not stated),nt,nt,i,i,i,nt
Cc1ccc(C(=O)CSc2nc3ccccc3c(=O)[nH]2)cc1C,i,i,48,i,i,i
O=C(CN(c1ccccc1)S(=O)(=O)c1ccccc1)NCCSCc1ccco1,i,i,56.6,i,i,i
COC(=O)c1c(-c2ccc(S(C)(=O)=O)cc2)sc2cc(OC)ccc12,i,i,i,i,i,nt
O=C(Cn1c(=O)oc2cc(S(=O)(=O)N3CCCC3)ccc21)Nc1ccccn1,i,i,nt,nt,nt,nt
COc1cc(-c2noc(-c3cccs3)n2)cc(OC)c1OC,i,i,48.3,i,i,i
